In paper PMC4201344 (ACS Chemical Biology, 2014):
Changes are numbered by the printed parent chain. “Also recorded” adds a separate entry of the source.

What was measured:
Type in all cases: cell-based, C. elegans
Conditions in all cases: glutamate
[1] = test system: GluClβ with α signal peptide, T6′S, F96TAG F1–Phe; assay: two-electrode voltage clamp, Xenopus laevis oocytes, nonsense suppression
[2] = test system: GluClβ with α signal peptide, T6′S, Y156TAG F1–Phe; assay: as above
GluClβ T6′S, N202A = GluClβ T6′S, N202A (Caenorhabditis elegans, UniProt Q17328, N228A/T283S); assay: two-electrode voltage clamp, Xenopus laevis oocytes
GluClβ T6′S, N202A, sequence (Q17328 23-434 N228A/T283S): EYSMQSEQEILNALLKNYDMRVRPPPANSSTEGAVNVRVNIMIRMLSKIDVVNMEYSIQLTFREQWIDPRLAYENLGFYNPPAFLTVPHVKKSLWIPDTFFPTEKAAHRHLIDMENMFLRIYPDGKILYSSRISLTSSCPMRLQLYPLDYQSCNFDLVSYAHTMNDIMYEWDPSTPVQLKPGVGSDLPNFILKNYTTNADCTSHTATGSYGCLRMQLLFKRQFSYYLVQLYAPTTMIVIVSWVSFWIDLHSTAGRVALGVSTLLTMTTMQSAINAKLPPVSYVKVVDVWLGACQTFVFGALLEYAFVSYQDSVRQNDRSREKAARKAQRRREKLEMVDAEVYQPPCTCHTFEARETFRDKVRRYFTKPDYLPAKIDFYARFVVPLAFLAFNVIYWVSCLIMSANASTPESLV

GluClβ T6′S, R59A = GluClβ T6′S, R59A (Caenorhabditis elegans, UniProt Q17328, R85A/T283S); assay: two-electrode voltage clamp, Xenopus laevis oocytes
GluClβ T6′S, R59A, sequence (Q17328 23-434 R85A/T283S): as the sequence (Q17328 23-434 N228A/T283S) above, with R63A, A206N counted along it
Procedure, shortened: (§1)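 C. elegans GluClβ (mammalian codon-optimised) in pGEMhe, mutated by QuikChange; T7 mRNA. […] Voltage clamp at −60 mV in Ca-free ND96, pH 7.5. […] Peak currents taken from baseline, normalised, averaged per concentration, and fit to Hill equation (EC50, nH).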

[3] = test system: GluClβ T6′S, Y206TAG CN–Phe; assay: two-electrode voltage clamp, Xenopus laevis oocytes, nonsense suppression
GluClβ A17′S = target: T1, GluClβ A17′S (Caenorhabditis elegans, UniProt Q17328, A294S); assay: two-electrode voltage clamp, Xenopus laevis oocytes
T1 sequence (Q17328 23-434 A294S): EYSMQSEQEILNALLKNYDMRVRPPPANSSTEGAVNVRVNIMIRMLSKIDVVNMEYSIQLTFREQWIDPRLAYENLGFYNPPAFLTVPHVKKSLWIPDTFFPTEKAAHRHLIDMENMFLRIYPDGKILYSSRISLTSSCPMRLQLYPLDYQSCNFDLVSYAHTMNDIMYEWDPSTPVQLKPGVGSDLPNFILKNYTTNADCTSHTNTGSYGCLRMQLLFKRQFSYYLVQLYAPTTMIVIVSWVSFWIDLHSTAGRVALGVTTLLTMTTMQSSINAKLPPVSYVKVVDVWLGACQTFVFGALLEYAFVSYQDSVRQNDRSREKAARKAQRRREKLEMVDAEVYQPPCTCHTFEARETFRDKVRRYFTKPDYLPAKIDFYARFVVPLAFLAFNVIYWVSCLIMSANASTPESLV

[4] = test system: GluClβ with α signal peptide, T6′S, F96TAG F3–Phe; assay: two-electrode voltage clamp, Xenopus laevis oocytes, nonsense suppression
GluClβ AG-2′,-1′PA = GluClβ AG-2′,-1′PA (Caenorhabditis elegans, UniProt Q17328, A275P/G276A); assay: two-electrode voltage clamp, Xenopus laevis oocytes
GluClβ AG-2′,-1′PA, sequence (Q17328 23-434 A275P/G276A): as the sequence (Q17328 23-434 N228A/T283S) above, with A206N, A253P, G254A, S261T counted along it

[5] = test system: GluClβ with α signal peptide, T6′S, Y156TAG OMe–Phe; assay: two-electrode voltage clamp, Xenopus laevis oocytes, nonsense suppression
Procedure, shortened: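 Site-specific TAG codon, read by 74mer THG73 tRNA ligated to dCA-acylated amino acid; NVOC removed by 5 min xenon-lamp irradiation just before injection. Oocytes coinjected with 37.5 ng mRNA plus ~1 μg/μL tRNA at 48 and 24 h pre-recording; unacylated 76mer tRNA served as read-through control.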

GluClβ A20′T = target: T2, GluClβ A20′T (Caenorhabditis elegans, UniProt Q17328, A297T); assay: two-electrode voltage clamp, Xenopus laevis oocytes
T2 sequence (Q17328 23-434 A297T): T1 sequence (Q17328 23-434 A294S) with S272A, A275T

GluClβ T13′A = target: T3, GluClβ T13′A (Caenorhabditis elegans, UniProt Q17328, T290A); assay: as above
T3 sequence (Q17328 23-434 T290A): T1 sequence (Q17328 23-434 A294S) with T268A, S272A

GluClβ T6′S, Y156A = GluClβ T6′S, Y156A (Caenorhabditis elegans, UniProt Q17328, T283S/Y182A); assay: two-electrode voltage clamp, Xenopus laevis oocytes
GluClβ T6′S, Y156A, sequence (Q17328 23-434 Y182A/T283S): as the sequence (Q17328 23-434 N228A/T283S) above, with Y160A, A206N counted along it
Procedure, shortened: as §1

With `N[C@@H](CCC(=O)O)C(=O)O` [glutamate] the EC50 [1] was 80 ± 2 µM, the Hill [1] was 2.8 ± 0.2 and the Imax [1] was 0.1–0.5 μA. For the same compound, the EC50 [2] was 14000 ± 1000 µM, the Hill [2] was 2.0 ± 0.1 and the Imax [2] was 0.1–5 μA. For the same compound, the Hill (GluClβ T6′S, N202A) was 3.3 ± 0.2, the EC50 (GluClβ T6′S, R59A) was “no response” and the EC50 [3] was 19000 ± 1000 µM. For the same compound, the Hill [3] was 2.8 ± 0.2, the Imax [3] was 0.8–6 μA and the EC50 (GluClβ A17′S) was 230 ± 10 µM. For the same compound, the Hill (GluClβ A17′S) was 2.5 ± 0.1, the Imax (GluClβ A17′S) was 0.6–12 μA and the EC50 [4] was 39 ± 1 µM. For the same compound, the Hill [4] was 2.4 ± 0.2, the Imax [4] was 0.06–0.6 μA and the Imax (GluClβ AG-2′,-1′PA) was 12–66 μA. The EC50 [5] was “nonfunctional; also recorded: no response”, the EC50 (GluClβ A20′T) was 110 ± 20 µM and the Hill (GluClβ A20′T) was 1.7 ± 0.1. The Imax (GluClβ A20′T) was 0.5–48 μA, the EC50 (GluClβ T13′A) was 38 ± 1 µM and the Hill (GluClβ T13′A) was 2.8 ± 0.1. The Imax (GluClβ T13′A) was 0.1–6 μA and the EC50 (GluClβ T6′S, Y156A) was “no response”.
